Source: ChEMBL document CHEMBL1155605, “Effect of lichen metabolites on thylakoid electron transport and photophosphorylation in isolated spinach chloroplasts” (J Nat Prod, 2000)
One block for each compound: values may come before it. Calls of active or inactive are those of the source. No cut-off for these calls is given here.

What was measured:
Echinochloa crus-galli [1] = assay: Phytogrowth-inhibitory activity against Echinochloa crusgalli assessed as inhibition of seedling growth; type: functional, organism-based
Summary of the method: (§1)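 Petri-dish seed assay at 28 °C, run at 1, 10, 100 and 1000 µg/mL with 2,4-D as positive control. Data analysed by ANOVA (p<0.05). IC50 in molar units obtained by Probit analysis of percent radicle growth inhibition.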

Echinochloa crus-galli [2] = assay: Phytogrowth-inhibitory activity against Echinochloa crusgalli assessed as inhibition of seedling germination; type: functional, organism-based
[3] = tested on: Amaranthus hypochondriacus; assay: Phytogrowth-inhibitory activity against Amaranthus hypochondriacus assessed as inhibition of seedling germination; type: functional, organism-based
[4] = tested on: Amaranthus hypochondriacus; assay: Phytogrowth-inhibitory activity against Amaranthus hypochondriacus assessed as inhibition of seedling growth; type: functional, organism-based; summary of the method: as §1
Spinacia oleracea [5] = assay: Effect on uncoupled photosystem 2 of spinach leaves chloroplast assessed as inhibition of electron transport from diphenylcarbazide to 2,6-dichlorophenol indophenol at 250 uM relative to control
Summary of the method: (§2)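 Tris-treated (0.8 M, pH 8.0) spinach thylakoids in uncoupled medium with 200 µM DPC, 100 µM DCPIP, 1 µM DBMIB and 6 mM NH4Cl. DCPIP reduction followed spectrophotometrically. Activity expressed relative to control.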

[6] = Inhibition of light-dependent proton uptake in spinach leaves chloroplast; type: functional, Spinacia oleracea; conditions: read-out: I50
Summary of the method: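 Light-driven proton uptake recorded as a pH rise from 8.0 to 8.1 with a combination microelectrode on an expanded-scale potentiometer. Medium: 100 mM sorbitol, 5 mM MgCl2, 10 mM KCl, 1 mM tricine pH 8.0, 0.05 mM MV. Compounds at 50–300 µM. I50 read from the plot of percent activity against concentration.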

Spinacia oleracea [7] = assay: Effect on uncoupled photosystem 2 of spinach leaves chloroplast assessed as inhibition of electron transport from diphenylcarbazide to 2,6-dichlorophenol indophenol at 100 uM relative to control; summary of the method: as §2
Spinacia oleracea [8] = assay: Effect on uncoupled photosystem 2 of spinach chloroplast assessed as inhibition of electron transport rate of water to silicomolybdate at 150 uM relative to control
Summary of the method: (§3)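 Intact thylakoids from market spinach leaves, stored dark 1 h at 0 °C. Uncoupled medium: 100 mM sorbitol, 5 mM MgCl2, 10 mM KCl, 15 mM tricine pH 8.0, 0.5 mM KCN, 300 µM ferricyanide, 1 µM DBMIB, 100 µM DCPIP, 6 mM NH4Cl, plus 200 µM SiMo and 10 µM DCMU. O2 evolution by Clark electrode under filtered actinic light for 2 min. Activity expressed relative to control.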

Spinacia oleracea [9] = assay: Effect on uncoupled photosystem 2 of spinach chloroplast assessed as inhibition of electron transport rate of water to silicomolybdate at 300 uM relative to control; summary of the method: as §3
[10] = Inhibition of photosynthetic phosphorylation from water to methyl viologen in spinach leaves chloroplast; type: functional, Spinacia oleracea; conditions: read-out: I50
Summary of the method: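 ATP synthesis determined titrimetrically by pH change, with 0.05 mM MV as Hill acceptor in 100 mM sorbitol, 5 mM MgCl2, 10 mM KCl, 1 mM tricine pH 8.0. Compounds at 50–300 µM; DCMU at 0.01–10.0 µM as reference. I50 extrapolated from the percent-activity versus concentration plot.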

Spinacia oleracea [11] = assay: Effect on uncoupled photosystem 2 of spinach chloroplast assessed as inhibition of electron transport rate of water to silicomolybdate at 50 uM relative to control; summary of the method: as §3
Spinacia oleracea [12] = assay: Effect on uncoupled photosystem 2 of spinach leaves chloroplast assessed as inhibition of electron transport from water to 2,6-dichlorophenol indophenol at 300 uM relative to control
Summary of the method: (§4)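 Uncoupled PSII as DCPIP-supported O2 evolution, monitored polarographically with a Clark electrode. Spinach thylakoids in 100 mM sorbitol, 5 mM MgCl2, 10 mM KCl, 15 mM tricine pH 8.0 and 0.5 mM KCN. Ferricyanide 300 µM replaces MV; 1 µM DBMIB, 100 µM DCPIP and 6 mM NH4Cl added. Illumination 2 min through 1% CuSO4 filter. Activity relative to control.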

Spinacia oleracea [13] = assay: Effect on uncoupled photosystem 2 of spinach chloroplast assessed as inhibition of electron transport rate of water to silicomolybdate at 250 uM relative to control; summary of the method: as §3
Spinacia oleracea [14] = assay: Effect on uncoupled photosystem 2 of spinach leaves chloroplast assessed as inhibition of electron transport from diphenylcarbazide to 2,6-dichlorophenol indophenol at 150 uM relative to control; summary of the method: as §2
Spinacia oleracea [15] = assay: Effect on uncoupled photosystem 2 of spinach leaves chloroplast assessed as inhibition of electron transport from diphenylcarbazide to 2,6-dichlorophenol indophenol at 200 uM relative to control; summary of the method: as §2
Spinacia oleracea [16] = assay: Effect on uncoupled photosystem 2 of spinach leaves chloroplast assessed as inhibition of electron transport from water to 2,6-dichlorophenol indophenol at 200 uM relative to control; summary of the method: as §4
Spinacia oleracea [17] = assay: Effect on uncoupled photosystem 2 of spinach leaves chloroplast assessed as inhibition of electron transport from water to 2,6-dichlorophenol indophenol at 100 uM relative to control; summary of the method: as §4
Spinacia oleracea [18] = assay: Inhibition of photophosphorylation in spinach leaves chloroplast assessed as inhibition of noncyclic electron transport from water to methyl viologen in uncoupled condition; type: functional
Summary of the method: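 Water→0.05 mM MV O2 uptake measured with a Clark electrode in basal medium (15 mM tricine pH 8.0, 0.5 mM KCN) plus 6 mM NH4Cl as uncoupler, with 2 min actinic illumination. Compounds at 50–300 µM. I50 from the percent-activity versus concentration plot.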

Spinacia oleracea [19] = assay: Effect on uncoupled photosystem 2 of spinach leaves chloroplast assessed as inhibition of electron transport from diphenylcarbazide to 2,6-dichlorophenol indophenol at 50 uM relative to control; summary of the method: as §2
Spinacia oleracea [20] = assay: Effect on uncoupled photosystem 2 of spinach chloroplast assessed as inhibition of electron transport rate of water to silicomolybdate at 100 uM relative to control; summary of the method: as §3
Spinacia oleracea [21] = assay: Effect on uncoupled photosystem 2 of spinach leaves chloroplast assessed as inhibition of electron transport from water to 2,6-dichlorophenol indophenol at 50 uM relative to control; summary of the method: as §4
Spinacia oleracea [22] = assay: Effect on uncoupled photosystem 2 of spinach leaves chloroplast assessed as inhibition of electron transport from diphenylcarbazide to 2,6-dichlorophenol indophenol at 300 uM relative to control; summary of the method: as §2
Spinacia oleracea [23] = assay: Effect on uncoupled photosystem 2 of spinach leaves chloroplast assessed as inhibition of electron transport from water to 2,6-dichlorophenol indophenol at 150 uM relative to control; summary of the method: as §4
Spinacia oleracea [24] = assay: Effect on uncoupled photosystem 2 of spinach leaves chloroplast assessed as inhibition of electron transport from water to 2,6-dichlorophenol indophenol at 250 uM relative to control; summary of the method: as §4
Spinacia oleracea [25] = assay: Effect on uncoupled photosystem 2 of spinach chloroplast assessed as inhibition of electron transport rate of water to silicomolybdate at 200 uM relative to control; summary of the method: as §3

Structure (SMILES): COC(=O)c1c(C)cc(O)c(C)c1O [ATRARIC ACID]
IC50 (Echinochloa crus-galli [1]): 610 µM
IC50 (Echinochloa crus-galli [2]): 1.1 mM
IC50 [3]: 760 µM
IC50 [4]: 320 µM

Structure (SMILES): COC(=O)c1c(C)cc(O)c(C=O)c1O [METHYL HAEMATOMMATE]
IC50 (Echinochloa crus-galli [1]): 29 µM

Activity (Spinacia oleracea [5]): 29.9
IC50 [6]: 59.7 µM
Activity (Spinacia oleracea [7]): 58.5
Activity (Spinacia oleracea [8]): 62.5
Activity (Spinacia oleracea [9]): Active
IC50 [10]: 87.1 µM
Activity (Spinacia oleracea [11]): 93.4
Activity (Spinacia oleracea [12]): Active
Activity (Spinacia oleracea [13]): Active
Activity (Spinacia oleracea [14]): 40.3
Activity (Spinacia oleracea [15]): 33.8
Activity (Spinacia oleracea [16]): 16.8
Activity (Spinacia oleracea [17]): 49.7
Activity (Spinacia oleracea [19]): 84.3
Activity (Spinacia oleracea [20]): 79.9
Activity (Spinacia oleracea [21]): 72.1
Activity (Spinacia oleracea [22]): 17.9
Activity (Spinacia oleracea [23]): 31.3
Activity (Spinacia oleracea [24]): 4.1
Activity (Spinacia oleracea [25]): 41
Structure (SMILES): Cc1cc(OC(=O)c2c(C)cc(OC(=O)c3c(C)cc(O)cc3O)cc2O)cc(O)c1C(=O)O [GYROPHORIC ACID]
IC50 (Echinochloa crus-galli [1]): 2000 µM
IC50 (Echinochloa crus-galli [2]): 2 mM
Activity (Spinacia oleracea [18]): Active
IC50 [3]: 2000 µM
IC50 [4]: 2000 µM

Structure (SMILES): O=C(O)COc1ccc(Cl)cc1Cl [2,4-DICHLOROPHENOXYACETIC ACID]
IC50 (Echinochloa crus-galli [1]): > 230 µM
IC50 (Echinochloa crus-galli [2]): > 0.23 mM
IC50 [3]: 880 µM

Activity (Spinacia oleracea [5]): 112
IC50 [6]: 140 µM
Activity (Spinacia oleracea [7]): 86.9
Activity (Spinacia oleracea [8]): 8.4
Activity (Spinacia oleracea [9]): Active
IC50 [10]: 136 µM
Activity (Spinacia oleracea [11]): 59.1
Activity (Spinacia oleracea [12]): Active
Activity (Spinacia oleracea [13]): Active
Activity (Spinacia oleracea [14]): 88.9
Activity (Spinacia oleracea [15]): 96
Activity (Spinacia oleracea [16]): Active
Activity (Spinacia oleracea [17]): 37.5
Activity (Spinacia oleracea [19]): 93.6
Activity (Spinacia oleracea [20]): 25
Activity (Spinacia oleracea [21]): 64.3
Activity (Spinacia oleracea [22]): 135
Activity (Spinacia oleracea [23]): 15.7
Activity (Spinacia oleracea [24]): Active
Activity (Spinacia oleracea [25]): Active
Structure (SMILES): Cc1cc(O)cc(OC(=O)c2c(C)cc(O)cc2O)c1 [LECANORIN]
IC50 (Echinochloa crus-galli [1]): 180 µM
IC50 (Echinochloa crus-galli [2]): 0.71 mM
Activity (Spinacia oleracea [18]): Active
IC50 [3]: 760 µM
IC50 [4]: 580 µM

IC50 [10]: 0.14 µM
Structure (SMILES): CN(C)C(=O)Nc1ccc(Cl)c(Cl)c1 [DCMU]

Structure (SMILES): COC(=O)c1c(C)cc(O)cc1O [METHYL ORSELLINATE]
IC50 (Echinochloa crus-galli [1]): 310 µM
IC50 (Echinochloa crus-galli [2]): 0.68 mM
IC50 [3]: 360 µM
IC50 [4]: 290 µM

Structure (SMILES): COc1cc(C)c2c(=O)c3c(O)cc(OC)cc3oc2c1 [LICHEXANTHONE]
IC50 (Echinochloa crus-galli [1]): > 2000 µM
IC50 (Echinochloa crus-galli [2]): > 2 mM
IC50 [3]: > 2000 µM
IC50 [4]: > 2000 µM

Structure (SMILES): Cc1cc(O)cc(O)c1 [ORCINOL]
IC50 (Echinochloa crus-galli [1]): 1100 µM
IC50 (Echinochloa crus-galli [2]): > 8.1 mM
IC50 [3]: 1700 µM
IC50 [4]: 1000 µM
